ChEMBL document CHEMBL1126276, “Synthesis and antimalarial properties of 1-imino derivatives of 7-chloro-3-substituted-3,4-dihydro-1,9(2H,10H)-acridinediones and related structures” (J Med Chem, 1992)

Key:
[1] = system: Plasmodium berghei; test: Antimalarial activity in Plasmodium berghei infected mice (Mus musculus) after subcutaneous 640 mg/kg dose; format: functional
Outline: (§1)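 Normal drug-sensitive P. berghei strain in mice. Compound dissolved or suspended in sesame or peanut oil, given parenterally as a single subcutaneous dose 72 h postinfection.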

[2] = system: Plasmodium berghei; test: (§2) Antimalarial activity in Plasmodium berghei infected mice (Mus musculus) after 20 mg/kg subcutaneous dose; format: functional; outline: as §1
[3] = system: Plasmodium berghei; test: Antimalarial activity was measured against mice (Mus musculus) infected with Plasmodium berghei by subcutaneous administration of 640 mg/kg dose; format: organism-based; design: dose 640 mg/kg, route subcutaneous; conditions: in vivo, sc
Outline: (§3)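 […] in mice infected with a normal drug-sensitive P. berghei strain. Compound dissolved or suspended in sesame or peanut oil, given as a single subcutaneous dose 72 h postinfection.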

[4] = system: Plasmodium berghei; test: as §2; format: functional; outline: as §3; remark: listed apart in the source
[5] = system: Plasmodium berghei; test: Antimalarial activity in Plasmodium berghei infected mice (Mus musculus) after subcutaneous 160 mg/kg dose; format: functional; outline: as §1
[6] = system: Plasmodium berghei; test: (§4) Antimalarial activity in Plasmodium berghei infected mice (Mus musculus) after 40 mg/kg subcutaneous dose; format: functional; outline: as §1
[7] = system: Plasmodium berghei; test: Antimalarial activity in Plasmodium berghei infected mice (Mus musculus) after subcutaneous 320 mg/kg dose; format: functional; outline: as §1
[8] = system: Plasmodium berghei; test: as §4; format: functional; outline: as §3; remark: listed apart in the source
[9] = system: Plasmodium berghei; test: (§5) Antimalarial activity in Plasmodium berghei infected mice (Mus musculus) after 80 mg/kg subcutaneous dose; format: functional; outline: as §1
[10] = system: Plasmodium berghei; test: Antimalarial activity was measured against mice (Mus musculus) infected with Plasmodium berghei by subcutaneous administration of 320 mg/kg dose; format: organism-based; design: dose 320 mg/kg, route subcutaneous; conditions: in vivo, sc; outline: as §3
[11] = system: Plasmodium berghei; test: Antimalarial activity was measured against mice (Mus musculus) infected with Plasmodium berghei by subcutaneous administration of 160 mg/kg dose; format: organism-based; design: dose 160 mg/kg, route subcutaneous; conditions: in vivo, sc; outline: as §3
[12] = system: Plasmodium berghei; test: Antimalarial activity Plasmodium berghei infected mice (Mus musculus) after 640 mg/kg subcutaneous dose; format: functional; outline: as §3
[13] = system: Plasmodium berghei; test: Antimalarial activity in Plasmodium berghei infected mice (Mus musculus) after 320 mg/kg subcutaneous dose; format: functional; outline: as §3
[14] = system: Plasmodium berghei; test: as §5; format: functional; outline: as §3; remark: listed apart in the source
[15] = system: Plasmodium berghei; test: Antimalarial activity in Plasmodium berghei infected mice (Mus musculus) after 160 mg/kg subcutaneous dose; format: functional; outline: as §3

Compound | No. of cured mice [1] | No. of cured mice [2] | No. of toxic deaths [3] | Delta mean survival time [4] | No. of cured mice [5] | No. of cured mice [6] | No. of cured mice [7] | Delta mean survival time [8] | No. of cured mice [9] | No. of toxic deaths [10] | No. of toxic deaths [11] | Delta mean survival time [12] | Delta mean survival time [13] | Delta mean survival time [14] | Delta mean survival time ([12]; 640 mg/kg) | No. of cured mice ([2]; 20 mg/kg) | Delta mean survival time ([4]; 20 mg/kg) | No. of cured mice ([5]; 160 mg/kg) | Delta mean survival time ([13]; 320 mg/kg) | Delta mean survival time [15]
CN(C)CCC/N=C1\CC(c2ccc(Cl)cc2Cl)Cc2c1c(=O)c1cc(Cl)ccc1n2O (configuration not stated) | 4 | 4 | 1 | 10.6 | 5 | 5 |  |  |  |  |  |  |  |  |  |  |  |  |  | 
CCCCNC(CC)C/N=C1\CC(c2ccc(C(F)(F)F)cc2)Cc2c1c(=O)c1cc(Cl)ccc1n2O (configuration not stated) | 4 | 2 | 1 | 6 | 5 | 2 | 5 | 7.7 | 4 |  |  |  |  |  |  |  |  |  |  | 
CN(C)CCC/N=C1\CC(c2ccc(C(F)(F)F)cc2)Cc2nc3ccc(Cl)cc3c(O)c21 (configuration not stated) | 2 | 3 | 3 | 10.4 | 3 | 5 | 2 |  | 5 | 2 | 1 |  |  |  |  |  |  |  |  | 
CC1/C(=N\CCCN(C)C)c2c(n(O)c3ccc(Cl)cc3c2=O)CC1c1ccc(C(F)(F)F)cc1 (configuration not stated) |  |  | 5 | 8.1 |  | 2 |  | 10.2 | 5 | 5 | 5 |  |  |  |  |  |  |  |  | 
CC1/C(=N\CCCN(C)C)c2c(nc3ccc(Cl)cc3c2O)CC1c1ccc(Cl)cc1Cl (configuration not stated) | 3 | 3 |  | 0.1 | 5 | 4 | 4 | 19.9 | 5 |  |  | 2.9 | 3.9 |  |  |  |  |  |  | 
CCN(CC)CC(C)(C)C/N=C1\CC(c2ccc(C(F)(F)F)cc2)Cc2c1c(=O)c1cc(Cl)ccc1n2O (configuration not stated) | 3 | 3 | 2 | 13 | 5 | 3 | 5 | 11.2 | 4 |  |  |  |  | 12.5 |  |  |  |  |  | 
CC1/C(=N\CCCN(C)C)c2c(n(O)c3ccc(Cl)cc3c2=O)CC1c1ccc(Cl)cc1Cl (configuration not stated) | 1 | 1 |  | 11.1 | 5 | 5 | 4 |  | 4 |  |  | 1.8 | 2.8 | 16.8 |  |  |  |  |  | 
CN(C)CCC/N=C1\CC(c2ccc(C(F)(F)F)cc2)Cc2nc3ccc(F)cc3c(O)c21 (configuration not stated) |  |  | 5 |  | 1 | 4 |  | 14.9 |  |  | 4 |  |  |  |  |  |  |  |  | 
CCN(CC)CCCC/N=C1\CC(c2ccc(C(F)(F)F)cc2)Cc2c1c(=O)c1cc(Cl)ccc1n2O (configuration not stated) |  | 2 | 4 | 14 | 5 | 4 | 4 | 10.5 | 5 |  |  |  |  |  |  |  |  |  |  | 
CC1/C(=N\CCCN(C)C)c2c(nc3ccc(Cl)cc3c2O)CC1c1ccc(C(F)(F)F)cc1 (stereo in doubt; trans) | 1 |  |  |  |  |  | 4 |  |  |  |  |  |  |  | 2.7 | 1 | 11 | 5 | 3.7 | 
CCN(CC)CC/N=C1\CC(c2ccc(Cl)c(Cl)c2)Cc2nc3ccc(Cl)cc3c(O)c21 (configuration not stated) | 5 | 2 |  | 9.3 | 5 | 4 | 3 | 8 | 4 |  |  |  | 20 | 8 |  |  |  |  |  | 
O=c1c2c(n(O)c3ccc(Cl)cc13)CC(c1ccc(C(F)(F)F)cc1)C/C2=N\CCCN1CCCC1 (configuration not stated) | 1 | 1 | 4 | 11 | 5 | 2 | 3 | 10.8 | 5 | 1 |  |  |  |  |  |  |  |  |  | 
CCN(CC)CCCCCCC/N=C1\CC(c2ccc(Cl)cc2Cl)Cc2nc3ccc(Cl)cc3c(O)c21 (configuration not stated) | 5 | 4 |  | 6.7 | 4 | 4 | 4 | 9.7 | 5 |  |  |  | 3.7 |  |  |  |  |  |  | 0.7
CN(C)CCC/N=C1\CC(c2ccc(C(F)(F)F)cc2)Cc2c1c(=O)c1cc(Cl)ccc1n2O (configuration not stated) | 1 | 5 | 5 |  | 3 | 5 | 2 |  | 4 | 3 | 2 |  |  |  |  |  |  |  |  | 
O=c1c2c(n(O)c3ccc(Cl)cc13)CC(c1ccc(C(F)(F)F)cc1)C/C2=N\CCCN(CCO)CCO (configuration not stated) | 5 | 2 |  | 12 | 5 | 4 | 5 | 14.8 | 1 |  |  |  |  | 9.5 |  |  |  |  |  | 
O=c1c2c(n(O)c3ccc(Cl)cc13)CC(c1ccc(C(F)(F)F)cc1)C/C2=N\CCCNCCO (configuration not stated) | 1 |  | 4 | 6.4 | 5 | 3 | 4 | 10.7 | 5 | 1 |  |  |  |  |  |  |  |  |  | 
CN(C)CCC/N=C1\CC(c2ccc(C(F)(F)F)cc2)Cc2nc3ccc([N+](=O)[O-])cc3c(O)c21 (configuration not stated) | 1 |  | 4 | 2.2 | 4 |  | 3 | 5.4 | 1 | 2 |  |  |  | 8.9 |  |  |  |  |  | 11.6
O=C(O)c1ccc(C2CC(=O)c3c(n(O)c4ccc(Cl)cc4c3=O)C2)cc1 (configuration not stated) |  |  | 4 |  |  |  |  | -0.1 |  |  | 1 | 0.9 |  |  |  |  |  |  |  | -0.1
O=C1CC(c2ccc(Cl)cc2Cl)Cc2nc3ccc(Cl)cc3c(O)c21 (configuration not stated) | 5 | 2 |  | 10.3 | 4 | 3 | 5 | 18.1 | 4 |  |  |  |  | 15.8 |  |  |  |  |  | 17.8
CC1/C(=N\CCCN(C)C)c2c(nc3ccc(Cl)cc3c2O)CC1c1ccc(C(F)(F)F)cc1 (stereo in doubt; cis) |  |  | 1 |  |  | 5 |  |  | 5 |  |  |  |  |  | 2.3 | 4 | 10.7 | 4 | 3.1 | 3
O=c1c2c(n(O)c3ccc(Cl)cc13)CC(c1cccc(C(F)(F)F)c1)C/C2=N\CCCCCCN1CCCCC1 (configuration not stated) |  |  | 5 |  | 2 |  |  | 4 |  | 5 | 3 |  |  | 6.4 |  |  |  |  |  | 
CCc1ccc2nc3c(c(O)c2c1)/C(=N/CCCN(C)C)CC(c1ccc(C(F)(F)F)cc1)C3 (configuration not stated) |  |  | 4 |  |  |  |  | 0.6 |  |  | 1 | 1.4 |  |  |  |  |  |  |  | 1.9
CCN(CC)CC/N=C1\CC(c2ccc(Cl)c(Cl)c2)Cc2c1c(=O)c1cc(Cl)ccc1n2O (configuration not stated) | 5 | 1 |  | 10.5 | 5 | 3 | 5 | 8.8 | 3 |  |  |  |  | 12.7 |  |  |  |  |  | 
CCN(CC)CC(C)(C)C/N=C1\CC(c2ccc(C(F)(F)F)cc2)Cc2nc3ccc(Cl)cc3c(O)c21 (configuration not stated) | 4 | 2 |  | 8.6 | 5 | 2 | 4 | 10.3 | 4 |  |  | 1.3 | 49.6 | 13.6 |  |  |  |  |  | 
O=C1CC(c2ccc(C(F)(F)F)cc2)Cc2c1c(=O)c1cc(Cl)ccc1n2O (configuration not stated) [FLOXACRINE] | 3 | 4 |  | 8.9 | 5 | 5 | 5 |  | 5 |  |  | 3.4 |  |  |  |  |  |  |  | 
